The target in data set [1] is T1, Monocarboxylate transporter 4 (Homo sapiens) (UniProt O15427).
T1 sequence (whole entry): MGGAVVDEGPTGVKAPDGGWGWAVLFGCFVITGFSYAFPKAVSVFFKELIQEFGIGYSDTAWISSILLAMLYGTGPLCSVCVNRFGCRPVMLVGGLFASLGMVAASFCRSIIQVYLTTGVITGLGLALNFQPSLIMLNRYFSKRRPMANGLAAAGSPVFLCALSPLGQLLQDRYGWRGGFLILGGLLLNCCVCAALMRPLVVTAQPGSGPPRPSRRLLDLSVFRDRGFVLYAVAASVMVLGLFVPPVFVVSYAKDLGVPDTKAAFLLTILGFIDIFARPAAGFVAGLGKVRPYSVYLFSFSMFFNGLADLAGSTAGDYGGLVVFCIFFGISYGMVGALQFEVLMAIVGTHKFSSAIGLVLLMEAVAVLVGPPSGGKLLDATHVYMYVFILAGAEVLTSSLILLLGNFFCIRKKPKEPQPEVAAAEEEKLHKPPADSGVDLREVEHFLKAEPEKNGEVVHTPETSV
The data set can be described thus: (§1) TP_TRANSPORTER: uptake in Xenopus laevis oocytes. The format is functional, cell-based. The note with it: Oocyte. A digest of the protocol:
(§2)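 Stage V–VI oocytes were injected with 12 ng MCT4 or MCT1 cRNA and kept in Barth's medium at 18°C. They were assayed 48–72 h later after loading with 5 μM BCECF-AM (30 min, room temperature, pH 7.4 buffer). Single oocytes were superfused with monocarboxylate Na salt (isosmotic NaCl replacement). Initial acidification rate came from a first-order fit, normalised to L-lactate on the same oocyte, then Michaelis–Menten regression.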

Data set [2] deals with T2, Monocarboxylate transporter 4 (Homo sapiens, UniProt O15427).
T2 sequence (O15427 whole entry): T1 sequence (whole entry)
The data set can be described thus: TP_TRANSPORTER: inhibition of L-Lactate uptake (L-Lactate:30mM) in Xenopus laevis oocytes. In kind it is functional, cell-based, Oocyte. In outline: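 Human MCT4 cRNA (12 ng) injected into collagenase-treated stage V–VI oocytes, cultured 48–72 h at 18°C. Oocytes loaded with 5 μM BCECF-AM, 30 min, room temperature. Single oocyte superfused in uptake buffer pH 7.4 (NaCl isosmotically replaced). Inhibitor added simultaneously with 30 mM L-lactate at increasing concentrations. Initial acidification rate from first-order fit, as % of uninhibited rate. K0.5 from non-competitive fit, n=4–5 oocytes.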

Substrate in data set [3]: CCC(O)C(=O)O
Described as §1. The format is functional, cell-based. The note with it: Oocyte. In outline: as §2

Substrate in data set [4]: O=C(O)CCCl
The data set is described as §1. The format is functional, cell-based. Particulars: Oocyte. In outline:
as §2

Substrate in data set [5]: CC(O)C(=O)[O-].[Na+]
The description is as §1. In kind it is functional, cell-based. The note with it: Oocyte. A digest of the protocol: as §2

Substrate in data set [6]: COC(=O)[C@H](C)Cl
The description is as §1. Particulars: Oocyte. The format is functional, cell-based. In outline:
as §2

Substrate in data set [7]: CC(C)CC(=O)C(=O)O
Described as §1. In kind it is functional, cell-based. The note with it: Oocyte. In outline: as §2

Substrate in data set [8]: CCC(=O)C(=O)O
The data set is described as §1. In kind it is functional, cell-based. Particulars: Oocyte. A digest of the protocol: as §2

For `O=C(O)C(=O)Cc1ccccc1`, the Activity entry in data set [1] was “is not a substrate [-]”.

In data set [2] (oocyte), p-Chloromercuribenzenesulfonate came in with an IC50 of 21 µM.

Regarding `O=CC(=O)O`, the Activity entry in data set [1] was “is not a substrate [-]”.

Regarding `O=C(O)O`, the Activity result in data set [1] is “is not a substrate [-]”.

As to `NC(=O)C(=O)O`, the Activity entry in data set [1] is “is not a substrate [-]”.

On to `O=C(O)CCCO`, for which the Activity entry in data set [1] is “is not a substrate [-]”.

`N#C/C(=C\c1ccc(O)cc1)C(=O)O` [alpha-CYANO-4-HYDROXYCINNAMIC ACID] gave an IC50 in data set [2] of 991 µM.

`O=C(CCc1ccc(O)cc1)c1c(O)cc(O)cc1O` [PHLORETIN] registered an IC50 in data set [2] of 41 µM.

In turn, `O=C(O)c1cc([N+](=O)[O-])ccc1NCCCc1ccccc1` [5-NITRO-2-PHENYLPROPYLAMINOBENZOIC ACID [NPPB]] registered an IC50 in data set [2] of 240 µM.

As to `CC(C)Cn1c(=O)n(C)c(=O)c2[nH]cnc21` [ISOBUTYLMETHYLXANTHINE], inhibition in data set [2] was half-maximal at 970 µM (IC50).

Consider `O=C[O-].[Na+]`, for which the Activity result in data set [1] is “is not a substrate [-]”.

B1: Monocarboxylate transporter 4 (Homo sapiens), O15427 (protein)
chain: T1 sequence (whole entry)
For the molecule B1, the Km in data set [3] worked out at 56 mM; in data set [4] it was 51 mM; in data set [5] it was 28 mM; in data set [6] it was 46 mM; in data set [7], 95 mM; in data set [8], 57 mM.

These data come from ChEMBL document CHEMBL2074454, “Characterisation of human monocarboxylate transporter 4 substantiates its role in lactic acid efflux from skeletal muscle” (J Physiol, 2000).
